The entries come from a sample that favours hits as a whole.
Glyco luc inh: N-linked glycosylation inhibition. D54 ERlucT glycosylation luciferase reporter, 24 h; percent of 100 nM tunicamycin response. reporter increase, % at 12.5 µM. 360,000 tested, 0.23% active. AID 588692;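 active = mean luciferase reporter signal, scaled so untreated is 0 and the glycosylation-blocking control 100, at or above a set limit in every replicate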;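 note: luciferase carries N-glycosylation sites so blocking glycosylation raises the light; 0% = median of neutral control wells and 100% = median of 100 nM tunicamycin wells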
T cell modulator: modulates CD8 T cell binding to vesicles | 2C CD8+ T cell-vesicle binding, flow cytometry; active compounds read low | response (vesicle binding), % at 7 µM | 330,000 tested, 0.068% active;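 active = response, share of CD8 T cells binding vesicles, and their 90th percentile fluorescence all below set limits, cut at about 80% in these data, passing the limit was not always enough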;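 note: values below 100% mean blocked vesicle binding to the CD8+ T cells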
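Benchmarks: naked versus QL9-loaded vesicles / Assay system: purified 2C TCR transgenic mouse naive CD8+ T cells / Technique: high-throughput flow cytometry with anti-B7-1 and anti-CD8 staining / Timing: Cell–vesicle co-incubation 1.5 h at 37 °C, staining 20 min on ice / Read-out: percent CD8+ FL2 mean versus row control / Probe or stimulus: QL9-loaded Drosophila micro-vesicles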
ALR inh: blocks human ALR sulfhydryl oxidase activity | inhibition, % (concentration not given with the values) | purified ALR, DTT oxidation, H2O2 HRP-luminol luminescence | 290,000 tested, 3.8% active | AID 485317 | P55789;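 active = mean replicate inhibition above about 79%, with every replicate also reaching it, limit read from the data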
Target sequence (P55789 whole entry, looked up): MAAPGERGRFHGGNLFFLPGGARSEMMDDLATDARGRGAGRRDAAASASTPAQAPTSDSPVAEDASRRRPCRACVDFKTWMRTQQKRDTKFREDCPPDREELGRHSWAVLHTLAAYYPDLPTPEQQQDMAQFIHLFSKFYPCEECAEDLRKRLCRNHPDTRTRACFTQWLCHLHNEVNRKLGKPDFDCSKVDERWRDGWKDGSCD
Numbers without * were called inactive; i = inactive; . = no result given; ! = not active in a repeat.

SMILES	Glyco luc inh	T cell modulator	ALR inh
O=C(COc1ccc(Br)cc1)Nc1nc(-c2cccnc2)cs1	-2	146	-2
CC(Oc1ccccc1)C(=O)N1CCN=C1SCc1ccc(F)cc1 (configuration not stated)	-1	162	96*
COc1ccc(CCNC(=O)CSCc2ccc([N+](=O)[O-])cc2)cc1	0	388	-14
C/C(=N\Nc1ccccn1)c1ccc2c(c1)OCO2	0	234	4
CCNC(=O)C1(C)CCCN(C(=O)c2cc3ccccc3s2)C1 (configuration not stated)	1	.	.
CCN(CC)CCCn1c2c(c(SCC(=O)Nc3ccc(OC(F)(F)F)cc3)nc1=O)CCC2	0	224	-395
CCOc1ccc(C(Nc2ccc(C)cc2)P2(=O)OCCC(C)O2)cc1 (configuration not stated)	2	166	98*
COc1ccc(CN2C(=O)c3ccccc3C2=O)cc1C(=O)N(C)CC(=O)Nc1ccc(C)cc1	-2	.	.
COC(=O)c1cccc(NC(=O)CSc2nncn2-c2ccccn2)c1	2	306	-8
CCN(CC)CCCN(C(=O)c1cccc(C)c1)c1nc(-c2ccc(OC)cc2)cs1	-7	156	96*
CC(C)c1ccc(NC(=S)NNC(=O)c2cccs2)cc1	-1	880	26
O=C(CSc1nc2ccccc2c(=O)[nH]1)Nc1cccc([N+](=O)[O-])c1	0	365	-2
Nc1ccc(S(=O)C(F)(F)F)cc1 (configuration not stated)	3	693	-3
COc1ccc(C(O)(CCC(C)C)C(CN2CCOCC2)c2ccccc2)cc1 (configuration not stated)	-9	590	-19
CC(=O)c1ccc(NC(=O)CSc2nnc(-c3ccco3)c(-c3ccco3)n2)cc1	1	105	99*
Cc1cccc(-n2c(-c3ccncc3)n[nH]c2=S)c1C	1	485	.
Cc1cc(NS(=O)(=O)c2ccc(NC(=O)COc3cc(C)c(Cl)c(C)c3)cc2)no1	-2	413	-3
Cc1ccccc1-c1cc2nc(NCc3ccccc3F)n(C)c(=O)c2s1	-3	.	.
COc1ccc(NC2CCCN(C(=O)c3ccccc3C(F)(F)F)C2)cc1 (configuration not stated)	2	i	99*
Clc1nnc(N2CCCCC2)c2ccccc12	-1	201	98*
O=S(=O)(NCC(c1cccnc1)N1CCN(c2ccc(F)cc2)CC1)c1ccc(F)cc1 (configuration not stated)	0	i	48
CCN1CC(CN(C)Cc2nc(-c3ccc(C(F)(F)F)cc3)oc2C)CC1=O (configuration not stated)	1	544	-24
CCc1cc(C(=O)NC2CCCc3c2cnn3-c2ccc(F)cc2F)no1 (configuration not stated)	-3	.	.
Cc1nnc(SCC(=O)NC(C)(C)C)n1NCc1ccc(N(C)C)cc1	-1	307	81*
O=C1NC[C@H](Cc2ccccc2)N(C[C@H]2CCCN2C[C@H](Cc2ccccc2)N2C[C@H](Cc3ccc(O)cc3)N(CCc3ccccc3)C(=O)C2=O)C1=O	37*	.	.
SMILES	Glyco luc inh	T cell modulator	ALR inh
O=C(Cc1ccc(NC(=O)C2CCN(C(=O)C3CCC3)CC2)cc1)Nc1ccc(C(=O)N2CCOCC2)cc1	1	.	.
CCN(CC)S(=O)(=O)c1ccc(Cl)c(NC(=O)COc2ccc(OC)cc2)c1	-2	434	-4
CN(C)c1ccc(/C=N/NC(=O)CSc2ccccn2)cc1	1	181	99*
O=c1[nH]c(SCc2ccc(F)cc2Cl)nc2ccccc12	-3	182	-6
COc1cccc2cc(C(=O)C3=C(O)C(=O)N(c4cc(C)on4)C3c3cccs3)oc12 (configuration not stated)	3	180	98*
Cc1ccc(NC2CCCN(C(=O)c3cccs3)C2)cc1C (configuration not stated)	2	598	99*
CCOc1ccc(NC(=O)CSc2nc(=O)n(CCCN3CCOCC3)c3c2CCC3)cc1	-1	307	97*
O=C(CSc1nc2sc3c(c2c(=O)n1-c1ccccc1)CCCC3)N/N=C/c1ccc(C(=O)O)cc1	3	469	34
Cc1ccc(-c2nc(CS(=O)(=O)CC(=O)N3CCc4ccccc4C3)c(C)o2)cc1	2	177	10
COc1ccc(C=O)cc1CN1CCCN(Cc2ccccc2F)S1(=O)=O	-5	79	-7
COc1cc(/C=N/N2C(C)CCCC2C)cc(OC)c1O (configuration not stated)	2	215	100*
CCN(CC)c1ccc(CN(C(=O)c2ccco2)C2CCS(=O)(=O)C2)cc1 (configuration not stated)	-1	271	99*
COc1ccccc1NCC(=O)N1CCN(S(=O)(=O)c2ccccc2)CC1	-3	264	-1
O=C(N/N=C/c1ccc[nH]1)c1cc(-c2ccc(Cl)cc2)nc2ccccc12	-2	450	9
Cc1ccc(NC(=O)CCN2C(=O)OC(C)(C)C2(C)O)cc1 (configuration not stated)	2	292	-2
O=C(CCNC(=O)C1CCN(S(=O)(=O)c2ccc(F)cc2)CC1)NC1CC1	2	185	-3
CCCCN(C(=O)CN(C)CC(=O)Nc1cccc(OC)c1)c1c(N)n(CCCC)c(=O)[nH]c1=O	1	998	.
O=C(CSc1nc2nn(-c3ccccc3)c(=O)c-2c2n1CCCCC2)Nc1ccc(OC(F)F)cc1	-4	611	48
COCCNC(=S)N1CCc2cc(OC)c(OC)cc2C1c1cccs1 (configuration not stated)	59*	675	64
COc1ccccc1S(=O)(=O)Cc1ccc(C(=O)N2CCN(c3ccccn3)CC2)o1	-2	280	-17
Cc1ccc(-c2nc(CSc3nc4ccccc4c(=O)n3CCO)cs2)cc1	-1	175	98*
COc1ccc(C(C)(NC(C)=O)c2nc(-c3cc(F)cc(F)c3)cs2)cc1 (configuration not stated)	-3	.	.
CCN(CC)C(=O)CCSc1nnc(-c2ccco2)o1	2	338	2
COC(=O)/C=C1/S/C(=N/NC(=O)c2ccccc2OC)NC1=O	1	372	97*
Cc1cc(C)c2c(CC(=O)NC3CCS(=O)(=O)C3)coc2c1 (configuration not stated)	1	331	-1
SMILES	Glyco luc inh	T cell modulator	ALR inh
CCN(CC(=O)Nc1c(F)cccc1F)C(=O)c1cccc(S(=O)(=O)NCc2ccccc2)c1	-2	332	-5
COc1cc(/C=C/C(=O)OCC(=O)NNC(=O)c2cc(Cl)ccc2OC)ccc1O	2	312	19
c1ccc(Nc2ccnc(Nc3ccccc3)n2)cc1	-9	109	96*
CCOC(=O)c1c(C)[nH]c(C)c1S(=O)(=O)NCCN1CCN(c2cc(Cl)ccc2C)CC1	-5	323	0
CCOC(=O)N1CCN(C(=O)CSC2=NS(=O)(=O)c3cc(F)ccc3N2)CC1	0	231	5
Oc1ccc(Nc2ncnc3c2oc2ccccc23)cc1	3	470	42
CC(O)C(NS(=O)(=O)c1ccc(Cl)cc1)C(=O)OCC(=O)c1ccc2c(c1)NC(=O)CO2 (configuration not stated)	1	.	.
COc1ccccc1CNC(=O)CCNS(=O)(=O)c1cccc2nonc12	2	475	.
Cc1cccn2cc(CSc3ccccc3N)nc12	-8	248	81*

High-throughput results from PubChem.
